Source: ChEMBL document CHEMBL4387734, “Design and synthesis of a novel series of cyanoindole derivatives as potent γ-secretase modulators” (Bioorg Med Chem Lett, 2019)
Values after ≈ are worked out from the molar mass of the structure shown.

Columns and labels:
Gamma-secretase = test: Inhibition of gamma secretase in human SKNBE2 cells expressing human APP695 assessed as reduction in Abeta42 levels incubated for 18 hrs by sandwich ELISA
[1] = Inhibition of gamma secretase in mouse Neuro2 cells expressing endogenous levels of amyloid precursor protein assessed as reduction in Abeta42 levels incubated for 18 hrs by sandwich ELISA; assay type: cell-based
In short: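 IC50 as concentration reducing Aβ42 by 50%; mean of at least 2 determinations; mouse assay.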

[2] = Fraction of unbound in rat brain
[3] = Free drug concentration in mouse brain; assay type: ADME, tissue-based; settings: in vivo
In short: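 Free brain concentration calculated as fu,b × total brain level (μM), mouse 30 mg/kg p.o., 4 h.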

Mus musculus [4] = test: In vivo inhibition of gamma secretase in mouse assessed as assessed as reduction in Abeta42 levels in brain at 30 mg/kg, po measured after 4 hrs relative to control; assay type: functional
[5] = Drug concentration in mouse plasma at 30 mg/kg, po measured after 4 hrs by LC/MS/MS method; assay type: ADME, organism-based
In short: (§1)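 Mice dosed orally at 30 mg/kg; plasma and brain sampled 4 h post-dose; compound quantified by qualified research LC–MS/MS; brain/plasma ratio at 4 h.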

[6] = Drug concentration in mouse brain at 30 mg/kg, po measured after 4 hrs by LC/MS/MS method; assay type: ADME, organism-based; settings: read-out: Drug uptake
In short: as §1

Mus musculus [7] = test: In vivo inhibition of gamma secretase in mouse increase in Abeta38 levels in brain at 30 mg/kg, po measured after 4 hrs relative to control; design: scale not given: the % may be the effect or the level left
[8] = molecular target: Gamma-secretase (Homo sapiens) (UniProt Q96BI3+Q9NZ42+Q8WW43+P49768+Q92542+P49810); test: Inhibition of gamma secretase in human SKNBE2 cells expressing human APP695 assessed as increase in Abeta38 levels at 10 uM incubated for 18 hrs by sandwich ELISA; assay type: cell-based; design: scale not given: the % may be the effect or the level left
[9] = Ratio of drug concentration in brain to plasma of mouse at 30 mg/kg, po measured after 4 hrs by LC/MS/MS method; assay type: ADME, organism-based; settings: read-out: BPR
In short: as §1

[10] = Lipophilicity, log P of the compound; assay type: physicochemical; settings: octanol/water
Cytochrome P450 2C19 = Cytochrome P450 2C19 (Homo sapiens, UniProt P33261); test: Inhibition of CYP2C19 (unknown origin); assay type: ADME
Sequence of Cytochrome P450 2C19 (P33261 whole entry): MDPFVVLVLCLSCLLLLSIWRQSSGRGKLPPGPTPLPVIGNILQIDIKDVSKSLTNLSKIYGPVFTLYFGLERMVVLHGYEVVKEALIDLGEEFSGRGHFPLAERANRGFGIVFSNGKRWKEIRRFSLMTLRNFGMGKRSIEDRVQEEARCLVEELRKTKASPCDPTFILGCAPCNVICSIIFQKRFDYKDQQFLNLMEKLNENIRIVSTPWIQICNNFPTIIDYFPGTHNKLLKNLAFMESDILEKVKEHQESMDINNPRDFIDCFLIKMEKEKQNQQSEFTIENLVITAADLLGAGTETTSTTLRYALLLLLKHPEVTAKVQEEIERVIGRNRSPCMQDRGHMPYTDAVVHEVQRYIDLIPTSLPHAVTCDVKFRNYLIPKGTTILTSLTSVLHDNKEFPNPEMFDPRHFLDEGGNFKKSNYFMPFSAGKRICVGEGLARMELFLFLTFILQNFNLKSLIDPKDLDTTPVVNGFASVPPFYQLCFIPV

[11] = Metabolic stability in human liver microsomes assessed as compound metabolism at 1 uM incubated for 15 mins; assay type: ADME, Microsome; settings: read-out: Drug metabolism
In short: (§2)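 Compound at 1 μM incubated 15 min with human, mouse or dog liver microsomes; percent metabolized reported.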

Cytochrome P450 3A4 = Cytochrome P450 3A4 (Homo sapiens, UniProt P08684); test: Activation of CYP3A4 (unknown origin) using midazolam; assay type: ADME
Sequence of Cytochrome P450 3A4 (P08684 whole entry): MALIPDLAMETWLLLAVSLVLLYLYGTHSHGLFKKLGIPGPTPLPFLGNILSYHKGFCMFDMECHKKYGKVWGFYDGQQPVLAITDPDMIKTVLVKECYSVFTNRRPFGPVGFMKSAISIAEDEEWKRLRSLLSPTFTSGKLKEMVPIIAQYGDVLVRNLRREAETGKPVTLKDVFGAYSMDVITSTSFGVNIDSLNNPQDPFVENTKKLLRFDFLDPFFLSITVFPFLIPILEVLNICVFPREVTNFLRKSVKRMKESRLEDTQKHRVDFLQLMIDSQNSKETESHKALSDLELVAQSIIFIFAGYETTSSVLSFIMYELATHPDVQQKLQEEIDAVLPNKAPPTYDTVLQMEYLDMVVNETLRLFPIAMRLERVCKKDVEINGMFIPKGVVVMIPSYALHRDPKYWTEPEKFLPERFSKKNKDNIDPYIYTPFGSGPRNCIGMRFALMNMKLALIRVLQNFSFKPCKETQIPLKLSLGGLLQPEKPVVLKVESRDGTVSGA

[12] = Metabolic stability in dog liver microsomes assessed as compound metabolism at 1 uM incubated for 15 mins; assay type: ADME, Canis lupus familiaris, Microsome; settings: read-out: Drug metabolism
In short: as §2

Cytochrome P450 2D6 = Cytochrome P450 2D6 (Homo sapiens, UniProt P10635); test: Inhibition of CYP2D6 (unknown origin); assay type: ADME
Sequence of Cytochrome P450 2D6 (P10635 whole entry): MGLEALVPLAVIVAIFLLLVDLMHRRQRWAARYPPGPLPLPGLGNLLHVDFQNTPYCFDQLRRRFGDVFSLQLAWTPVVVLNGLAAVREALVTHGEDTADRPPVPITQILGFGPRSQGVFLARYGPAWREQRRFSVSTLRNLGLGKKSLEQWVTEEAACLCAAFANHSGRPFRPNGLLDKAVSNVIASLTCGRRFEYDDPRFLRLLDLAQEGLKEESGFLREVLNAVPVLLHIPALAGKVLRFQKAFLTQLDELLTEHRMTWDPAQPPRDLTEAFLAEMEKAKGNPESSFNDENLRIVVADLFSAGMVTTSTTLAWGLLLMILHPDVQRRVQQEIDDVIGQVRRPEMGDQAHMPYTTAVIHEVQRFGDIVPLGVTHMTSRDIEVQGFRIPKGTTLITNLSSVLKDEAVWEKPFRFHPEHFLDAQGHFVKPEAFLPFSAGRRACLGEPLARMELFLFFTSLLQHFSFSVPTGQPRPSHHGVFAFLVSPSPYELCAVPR

[13] = Metabolic stability in mouse liver microsomes assessed as compound metabolism at 1 uM incubated for 15 mins; assay type: ADME, Microsome; settings: read-out: Drug metabolism
In short: as §2

[14] = molecular target: Voltage-gated inwardly rectifying potassium channel KCNH2 (Homo sapiens, UniProt Q12809); test: Inhibition of human ERG by receptor binding assay
Sequence of Voltage-gated inwardly rectifying potassium channel KCNH2 (Q12809 whole entry): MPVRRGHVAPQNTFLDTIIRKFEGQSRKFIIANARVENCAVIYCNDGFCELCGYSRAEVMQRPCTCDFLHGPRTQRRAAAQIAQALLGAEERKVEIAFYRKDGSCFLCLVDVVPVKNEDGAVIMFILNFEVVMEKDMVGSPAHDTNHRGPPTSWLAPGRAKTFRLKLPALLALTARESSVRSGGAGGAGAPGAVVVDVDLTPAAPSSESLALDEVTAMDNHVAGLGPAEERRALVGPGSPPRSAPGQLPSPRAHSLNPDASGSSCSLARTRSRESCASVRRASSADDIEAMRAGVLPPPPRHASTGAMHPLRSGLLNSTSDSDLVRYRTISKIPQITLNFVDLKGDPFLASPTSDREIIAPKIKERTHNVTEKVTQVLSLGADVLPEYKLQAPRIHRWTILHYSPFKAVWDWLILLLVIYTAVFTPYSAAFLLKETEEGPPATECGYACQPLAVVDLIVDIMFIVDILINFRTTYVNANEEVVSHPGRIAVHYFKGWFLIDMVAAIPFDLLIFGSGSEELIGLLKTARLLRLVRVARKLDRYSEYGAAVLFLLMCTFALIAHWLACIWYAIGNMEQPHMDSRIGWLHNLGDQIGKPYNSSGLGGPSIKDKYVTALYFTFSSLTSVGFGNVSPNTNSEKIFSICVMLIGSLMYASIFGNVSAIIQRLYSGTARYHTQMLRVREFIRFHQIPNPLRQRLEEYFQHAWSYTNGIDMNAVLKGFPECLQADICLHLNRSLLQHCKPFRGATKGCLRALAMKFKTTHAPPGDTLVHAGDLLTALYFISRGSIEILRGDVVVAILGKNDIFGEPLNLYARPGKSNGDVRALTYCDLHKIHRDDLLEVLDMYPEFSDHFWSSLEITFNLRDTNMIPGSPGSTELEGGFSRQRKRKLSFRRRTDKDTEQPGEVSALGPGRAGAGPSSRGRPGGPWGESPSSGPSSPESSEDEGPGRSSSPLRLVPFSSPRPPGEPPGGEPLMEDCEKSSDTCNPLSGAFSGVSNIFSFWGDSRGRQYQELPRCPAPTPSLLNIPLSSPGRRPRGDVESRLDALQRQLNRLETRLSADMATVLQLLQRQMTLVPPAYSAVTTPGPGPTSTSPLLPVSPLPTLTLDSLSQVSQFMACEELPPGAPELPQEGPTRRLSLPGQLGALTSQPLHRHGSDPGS
In short: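 Receptor binding on human hERG channel; IC50 reported.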

Cytochrome P450 2C9 = Cytochrome P450 2C9 (Homo sapiens, UniProt P11712); test: Inhibition of CYP2C9 (unknown origin); assay type: ADME
Sequence of Cytochrome P450 2C9 (P11712 whole entry): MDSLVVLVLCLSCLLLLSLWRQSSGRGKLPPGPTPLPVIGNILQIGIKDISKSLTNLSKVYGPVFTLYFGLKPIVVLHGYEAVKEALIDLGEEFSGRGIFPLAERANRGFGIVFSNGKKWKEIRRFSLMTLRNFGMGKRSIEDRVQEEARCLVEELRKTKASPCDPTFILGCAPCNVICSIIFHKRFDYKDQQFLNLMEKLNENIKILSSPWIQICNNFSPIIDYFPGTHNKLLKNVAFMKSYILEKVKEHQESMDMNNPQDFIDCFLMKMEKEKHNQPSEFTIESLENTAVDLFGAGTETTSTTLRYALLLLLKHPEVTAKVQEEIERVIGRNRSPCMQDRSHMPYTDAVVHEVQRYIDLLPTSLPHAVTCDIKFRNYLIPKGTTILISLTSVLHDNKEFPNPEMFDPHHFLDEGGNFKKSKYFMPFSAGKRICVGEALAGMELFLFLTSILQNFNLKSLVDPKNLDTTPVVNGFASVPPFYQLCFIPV

[15] = Kinetic solubility of the compound in pH 7.4 buffer; assay type: physicochemical; settings: read-out: Kinetic_solubility
hERG (KCNH2) = hERG (KCNH2) (Homo sapiens, UniProt Q12809); test: Inhibition of human ERG assessed as inhibition of IKr current at 3 uM by patch express assay
Sequence of hERG (KCNH2) (Q12809 whole entry): as the sequence (Q12809 whole entry) above
In short: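 Human ERG: percent inhibition of IKr current at 3 μM.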

Row | Structure (SMILES) | IC50 (Gamma-secretase) [nM] | IC50 [1] [nM] | concentration at 4 h [5] [µM] | concentration at 4 h [6] [µM] | inhibition in vivo at 30 mg/kg (Mus musculus [4]) [%] | Activity (Mus musculus [7]) [%] | other results
1 | COc1c(C#N)ccc2[nH]c(-c3cn4c(n3)[C@H](c3ccccc3Cl)O[C@@H](C)C4)cc12 | 66 |  |  |  |  |  | 
2 | Cc1cn(-c2ccc3[nH]c(-c4nc(-c5cccc(C(F)(F)F)c5)n(C)n4)cc3c2)cn1 |  | 85 |  |  |  |  | 
3 | COc1cc(Nc2cccn3cc(-c4ccc(F)cc4)nc23)ccc1C#N |  | > 10000 |  |  |  |  | 
4 | COc1c(C#N)ccc2[nH]c(-c3nc4n(n3)CCO[C@H]4c3cccc(F)c3C)cc12 | 31 | 19 | 2.5 | 5.5 | 33 | 60 | Fu [2]: 0.17%; Drug uptake(free) [3]: 0.009 µM
5 | COc1c(C#N)ccc2[nH]c(-c3cn4c(n3)[C@H](c3cc(C(F)(F)F)ccc3F)OCC4)cc12 | 41 | 74 | 10.6 | 16.3 | 35 | 41 | 
6 | COc1c(C#N)ccc2[nH]c(-c3cn4c(n3)[C@H](c3ccccc3Cl)O[C@H](C)C4)cc12 | 17 |  |  |  |  |  | 
7 | COc1c(C#N)ccc2[nH]c(-c3cn4c(n3)C(c3ccccc3Cl)CC(C)(O)C4)cc12 (stereo unspecified) | 22 |  |  |  |  |  | 
8 | COCc1ccccc1[C@@H]1OCCn2cc(-c3cc4c(OC)c(C#N)ccc4[nH]3)nc21 | 110 | 85 |  |  |  |  | 
9 | COc1c(C#N)ccc2[nH]c(-c3nc4n(n3)CCO[C@H]4c3ccc(F)cc3C)cc12 | 32 | 34 | 1.52 | 1.71 | 5 | -12 | 
10 | COc1c(C#N)ccc2[nH]c(-c3cn4c(n3)C(C(C)c3ccc(F)cc3)OCC4)cc12 (stereo unspecified) | 219 | 339 |  |  |  |  | 
11 | N#CCCNc1cc(Cc2c(Cl)cccc2Cl)nc(Nc2ccc(C#N)cc2)n1 |  | 680 |  |  |  |  | Activity [8]: 242%
12 | COc1c(C#N)ccc2[nH]c(-c3cn4c(n3)[C@H](c3ccccc3Cl)C[C@@H](C)C4)cc12 (racemic) | 15 |  |  |  |  |  | 
13 | COc1nc(Nc2cccc3c2nc(-c2cccc(C(F)(F)F)c2)n3C)ccc1-n1cnc(C)c1 |  | 7 |  |  |  |  | 
14 | COc1nc(-c2nc(Nc3cc(F)cc(C(F)(F)F)c3)n(C)n2)ccc1-n1cnc(C)c1 | 19 | 49 | 17.8 | 14 | 55 | 53 | Fu [2]: 0.5%; Kp at 4 h [9]: 0.8; logP [10]: 4.24; IC50 (Cytochrome P450 2C19): 22.1 µM; metabolised at 0.25 h, 1 µM [11]: 4%; Drug uptake(free) [3]: 0.069 µM; Activity (Cytochrome P450 3A4): Active; metabolised at 0.25 h, 1 µM [12]: 10%; IC50 (Cytochrome P450 2D6): 16 µM; metabolised at 0.25 h, 1 µM [13]: 0%; IC50 [14]: > 10 µM; IC50 (Cytochrome P450 2C9): 12.3 µM; solubility kinetic [15]: 39 µM (≈ 17.4 µg/mL); inhibition at 3 µM (hERG (KCNH2)): 52%
15 | COc1c(C#N)ccc2[nH]c(-c3cn4c(n3)[C@H](c3ccccc3Cl)OCC4)cc12 | 26 | 23 | 8.3 | 23.8 | 60 | 61 | Fu [2]: 0.47%; Drug uptake(free) [3]: 0.112 µM
16 | COc1cc(Nc2cccn3cc(-c4ccc(F)cc4)nc23)ccc1-n1cnc(C)c1 |  | 182 |  |  |  |  | 
17 | N#Cc1ccc(Nc2nc(Cc3c(Cl)cccc3Cl)cc(NCC(O)c3ccccc3)n2)cc1 (stereo unspecified) |  | 1670 |  |  |  |  | Activity [8]: 244%
18 | CCc1cc(CCC#N)ccc1N1CCc2c(C)nc(Nc3ccc(C#N)cc3)nc21 |  | 780 |  |  |  |  | Activity [8]: 240%
19 | COc1c(C#N)ccc2[nH]c(-c3cn4c(n3)C(c3ccc(F)cc3C)CCC4)cc12 (racemic) | 112 | 50 | 4.5 | 1.9 | 51 | 17 | 
20 | COc1c(C#N)ccc2[nH]c(-c3cn4c(n3)C(c3ccccc3Cl)CC(O)(CO)C4)cc12 (stereo unspecified) | 39 |  |  |  |  |  | 
21 | COc1c(C#N)ccc2[nH]c(-c3cn4c(n3)[C@H](c3ccc(F)cc3C)OCC4)cc12 | 23 | 16 | 9.2 | 6.9 | 45 | 122 | Fu [2]: 0.23%; Drug uptake(free) [3]: 0.016 µM

Further lines, with some results ahead:

Row | IC50 (Gamma-secretase) [nM] | IC50 [1] [nM] | concentration at 4 h [5] [µM] | concentration at 4 h [6] [µM] | Structure (SMILES) | inhibition in vivo at 30 mg/kg (Mus musculus [4]) [%] | Activity (Mus musculus [7]) [%] | other results
22 | 3980 | 8500 |  |  | N#Cc1ccc2cc(-c3nc4n(n3)CCCC4c3ccccc3C(F)(F)F)[nH]c2c1 (racemic) |  |  | 
23 |  | 46 |  |  | Cc1cn(-c2ccc3[nH]c(-c4nc5n(n4)CCCC5c4ccccc4C(F)(F)F)cc3c2)cn1 (stereo unspecified) |  |  | 
24 | 18 | 19 | 8.4 | 16.4 | COc1c(C#N)ccc2[nH]c(-c3cn4c(n3)[C@H](c3ccccc3C(F)(F)F)OCC4)cc12 (single isomer, unassigned) | 73 | 10 | Fu [2]: 0.21%; Drug uptake(free) [3]: 0.034 µM
25 | 25 | 28 | 0.75 | 0.69 | COc1c(C#N)ccc2[nH]c(-c3nc4n(n3)CCCC4c3ccc(F)cc3C)cc12 (racemic) | 45 | -9 | 
26 | 603 | 295 |  |  | COc1c(C#N)ccc2[nH]c(-c3nc4n(n3)CCO[C@@H]4c3ccccc3C(F)(F)F)cc12 |  |  | 
27 | 98 | 107 |  |  | COc1c(C#N)ccc2[nH]c(-c3nc4n(n3)CCO[C@H]4c3cc(C(F)(F)F)ccc3F)cc12 |  |  | 
28 | 36 | 36 to 38 |  |  | COc1c(C#N)ccc2[nH]c(-c3nc4n(n3)CCCC4c3ccccc3C(F)(F)F)cc12 (racemic) |  |  | 
29 | 36 | 42 | 11.3 | 18.7 | COc1c(C#N)ccc2[nH]c(-c3cn4c(n3)[C@H](c3c(F)cccc3C(F)(F)F)OCC4)cc12 | 40 | 136 | 
30 | 107 | 166 |  |  | COc1cc2[nH]c(-c3nc4n(n3)CCCC4c3ccccc3C(F)(F)F)cc2cc1C#N (racemic) |  |  | 
31 | 59 | 59 | 1.7 | 9.6 | COc1c(C#N)ccc2[nH]c(-c3nc4n(n3)CCO[C@H]4c3cccc(F)c3C(F)(F)F)cc12 | 2 | 19 | Fu [2]: 0.09%; Drug uptake(free) [3]: 0.009 µM
32 | 45 | 42 | 5.4 | 10.5 | COc1c(C#N)ccc2[nH]c(-c3nc4n(n3)CCO[C@H]4c3ccccc3C(F)(F)F)cc12 | 46 | 39 | 
33 | 117 | 186 |  |  | N#Cc1ccc2[nH]c(-c3nc4n(n3)CCCC4c3ccccc3C(F)(F)F)cc2c1 (racemic) |  |  | 
34 | 347 | 251 |  |  | COc1c(C#N)ccc2[nH]c(-c3cn4c(n3)[C@@H](c3ccccc3C(F)(F)F)OCC4)cc12 |  |  | 
35 |  | 275 |  |  | COc1cc(/C=C/c2nc3n(n2)CCC[C@H]3c2ccccc2C(F)(F)F)ccc1C#N |  |  | 
36 | 4000 | > 10000 |  |  | Cn1c(-c2nc3n(n2)CCCC3c2ccccc2C(F)(F)F)cc2cc(C#N)ccc21 (racemic) |  |  | 
37 | 72 | 41 |  |  | COc1c(C#N)ccc2[nH]c(-c3nc4n(n3)CCOC4c3ccccc3C(F)(F)F)cc12 (racemic) |  |  | 
38 |  | 11 |  |  | COc1nc(/C=C/c2nc3n(n2)CCC[C@H]3c2ccccc2C(F)(F)F)ccc1-n1cnc(C)c1 [E-2212] |  |  | 
